pIC50, pKi: −log10 of the molar value.

In experiment [1] the target is T1, Prostaglandin E2 receptor EP1 subtype (Homo sapiens, UniProt P34995).
T1 sequence (P34995 whole entry): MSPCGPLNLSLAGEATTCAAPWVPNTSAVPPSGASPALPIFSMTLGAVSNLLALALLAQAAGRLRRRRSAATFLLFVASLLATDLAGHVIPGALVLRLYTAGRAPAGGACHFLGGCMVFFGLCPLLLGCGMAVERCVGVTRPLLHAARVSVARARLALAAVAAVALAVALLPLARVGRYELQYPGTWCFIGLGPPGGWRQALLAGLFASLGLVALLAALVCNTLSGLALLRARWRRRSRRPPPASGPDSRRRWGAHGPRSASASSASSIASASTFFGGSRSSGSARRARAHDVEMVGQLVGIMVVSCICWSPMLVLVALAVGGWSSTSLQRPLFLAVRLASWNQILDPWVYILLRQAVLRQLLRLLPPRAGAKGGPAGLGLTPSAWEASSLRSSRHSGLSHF
The experiment can be described thus: Displacement of [3H]PGE2 from human recombinant EP1 receptor expressed in CHO cell membrane. Type of experiment: cell membranes. The conditions noted are these: for pIC50: read-out: IC50; for IC50: read-out: Log IC50 (converted). A digest of the protocol: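 Radioligand binding using [3H]-PGE2 on membranes of CHO cells expressing recombinant human EP1 receptor; affinity expressed as pIC50. Values are means of at least three experiments.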

Experiment [2] has as its target T1, Prostaglandin E2 receptor EP1 subtype. The experiment can be described thus: Antagonist activity at human recombinant EP1 receptor expressed in CHO cells assessed as inhibition of PGE2-induced calcium mobilization by FLIPR. Type of experiment: functional, cell-based. A digest of the protocol:
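Functional antagonism in CHO cells expressing recombinant human EP1 receptor; blockade of PGE2-driven intracellular Ca2+ mobilization read by FLIPR, reported as pKi. Values are means of at least three experiments, with some from two.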
Background: Calcium assays in cells follow changes in intracellular calcium, usually with a dye or a luminescent sensor.

In the case of `CCc1ccccc1N(CC(=O)NCc1ccc(OC)cc1)S(=O)(=O)c1ccc(C)cc1`, the pIC50 in experiment [1] is 7.60.

Regarding `CCc1ccccc1N(Cc1nnc(Cc2ccc(OC)cc2)o1)S(=O)(=O)c1ccc(C)cc1`, the negative-log IC50 (pIC50) in experiment [1] was 6.90. Also, in experiment [2], the pKi is 6.20. For `CCOc1ccc(Cc2nnc(CN(c3cccc(Cl)c3C)S(=O)(=O)c3ccc(C)cc3)o2)cc1`, the half-maximal inhibitory concentration (IC50) in experiment [1] is 3.98 nM. In addition, the pKi in experiment [2] is 7.30. The like results for `Cc1ccc(S(=O)(=O)N(Cc2nnc(Cc3ccccc3Cl)o2)c2cccc(Cl)c2C)cc1` were, in that order, 79.4 nM and 6.40. As to `Cc1ccc(S(=O)(=O)N(Cc2nnc(Cc3c(Cl)cccc3Cl)o2)c2cccc(Cl)c2C)cc1`, the IC50 in experiment [1] is 63.1 nM. Also, in experiment [2], the pKi is 6.30. The like results for `COc1ccc(Cc2nnc(CN(c3cccc(Cl)c3Cl)S(=O)(=O)c3ccc(Cl)cc3)o2)cc1` were, in that order, 20 nM and 7.20.

With `COc1ccc(NCc2nnc(CN(c3cccc(Cl)c3C)S(=O)(=O)c3ccc(C)cc3)o2)cc1`, the IC50 in experiment [1] was 20 nM. In addition, the pKi in experiment [2] was 7.10.

`CCc1ccccc1N(Cc1nnc(Cc2ccc(Cl)cc2)o1)S(=O)(=O)c1ccc(C)cc1`: in experiment [1], the IC50 is 398 nM. Also, the pKi in experiment [2] is 6.50. The like results for `Cc1ccc(S(=O)(=O)N(Cc2nnc(Cc3ccc(F)cc3)o2)c2cccc(Cl)c2C)cc1` were, in that order, 200 nM and 6.30. The like results for `COc1ccc(Cc2nnc(CN(c3cccc(C(F)(F)F)c3C)S(=O)(=O)c3ccc(C)cc3)o2)cc1` were, in that order, 63.1 nM and 6.40. The like results for `CCc1ccccc1N(Cc1nnc(Cc2ccccc2)o1)S(=O)(=O)c1ccc(C)cc1` were, in that order, 1000 nM and 6.40. Regarding `CCOc1ccc(Cc2nnc(CN(c3ccccc3CC)S(=O)(=O)c3ccc(C)cc3)o2)cc1`, in experiment [1], the half-maximal inhibitory concentration (IC50) is 126 nM. For the same compound, in experiment [2], the pKi is 7.40. Regarding `COc1ccc(Nc2nnc(CN(c3cccc(Cl)c3Cl)S(=O)(=O)c3ccc(C(F)(F)F)cc3)o2)cc1`, the half-inhibitory concentration (IC50) in experiment [1] is 7.94 nM. The pKi in experiment [2] was 7.20.

In the case of `Cc1ccc(S(=O)(=O)N(Cc2nnc(Cc3ccc(C(F)(F)F)cc3)o2)c2cccc(Cl)c2C)cc1`, in experiment [1], the half-inhibitory concentration (IC50) is 50.1 nM. For the same compound, the pKi in experiment [2] is 6.80.

`CCc1ccccc1N(Cc1nnc(CNc2ccc(OC)cc2)o1)S(=O)(=O)c1ccc(C)cc1`: the half-inhibitory concentration (IC50) in experiment [1] was 501 nM. Further, the negative logarithm of the Ki (pKi) in experiment [2] is 6.10. For `Cc1ccc(S(=O)(=O)N(Cc2nnc(Cc3cccc(Cl)c3)o2)c2cccc(Cl)c2C)cc1`, the concentration for half-maximal inhibition (IC50) in experiment [1] is 158 nM. For the same compound, the pKi in experiment [2] is 5.70. The like results for `COc1ccc(Cc2nnc(CN(c3cccc(Cl)c3Cl)S(=O)(=O)c3ccc(C)cc3)o2)cc1` were, in that order, 7.94 nM and 7.40. Regarding `CCOc1ccc(Cc2nnc(CN(c3cccc(Cl)c3Cl)S(=O)(=O)c3ccc(C(F)(F)F)cc3)o2)cc1`, in experiment [1], the IC50 was 2.51 nM. In experiment [2], the pKi is 8.20.

`Cc1ccc(S(=O)(=O)N(Cc2nnc(Cc3ccccc3F)o2)c2cccc(Cl)c2C)cc1`: the concentration for half-maximal inhibition (IC50) in experiment [1] is 501 nM. For the same compound, the negative-log Ki (pKi) in experiment [2] is 6.20. The like results for `CCc1ccccc1N(Cc1nnc(Oc2ccc(OC)cc2)o1)S(=O)(=O)c1ccc(C)cc1` were, in that order, more than 1000 nM and 7.00.

As to `COc1ccc(Nc2nnc(CN(c3cccc(Cl)c3C)S(=O)(=O)c3ccc(C)cc3)o2)cc1`, the IC50 in experiment [1] was 31.6 nM. Also, the negative-log Ki (pKi) in experiment [2] is 7.10. Consider `CCc1ccccc1N(CC(=O)OCc1ccc(OC)cc1)S(=O)(=O)c1ccc(C)cc1`, for which, in experiment [1], the negative logarithm of the IC50 (pIC50) was 7.20. For `Cc1ccc(S(=O)(=O)N(Cc2nnc(Cc3cccc(F)c3)o2)c2cccc(Cl)c2C)cc1`, the half-maximal inhibitory concentration (IC50) in experiment [1] was 316 nM. For the same compound, the negative-log Ki (pKi) in experiment [2] is 6.30. The matching figures for `COc1ccc(Cc2nnc(CN(c3cccc(Cl)c3C)S(=O)(=O)c3ccc(C)cc3)o2)cc1`: 6.31 nM and 7.40.

With `CCOc1ccc(Cc2nnc(CN(c3cccc(Cl)c3Cl)S(=O)(=O)c3ccc(C)cc3)o2)cc1`, the half-inhibitory concentration (IC50) in experiment [1] is 6.31 nM. For the same compound, the negative-log Ki (pKi) in experiment [2] is 7.50. The matching figures for `CCc1ccccc1N(Cc1nnc(COc2ccc(OC)cc2)o1)S(=O)(=O)c1ccc(C)cc1`: 25.1 nM and 6.90. As to `Cc1ccc(S(=O)(=O)N(Cc2nnc(Cc3ccc(N(C)C)cc3)o2)c2cccc(Cl)c2C)cc1`, in experiment [1], the IC50 is 12.6 nM. In addition, the pKi in experiment [2] is 7.70. Regarding `Cc1ccc(S(=O)(=O)N(CC(=O)NCCc2ccc(Cl)cc2)c2ccccc2C)cc1`, in experiment [1], the IC50 was 251 nM.

In the case of `COc1ccc(Nc2nnc(CN(c3cccc(Cl)c3Cl)S(=O)(=O)c3ccc(C)cc3)o2)cc1`, the IC50 in experiment [1] is 39.8 nM. Also, in experiment [2], the negative-log Ki (pKi) is 7.30. As for `Cc1ccc(S(=O)(=O)N(Cc2nnc(Cc3ccc(Cl)cc3Cl)o2)c2cccc(Cl)c2C)cc1`, in experiment [1], the IC50 was 63.1 nM. The negative logarithm of the Ki (pKi) in experiment [2] was 6.00. For the compound `CCc1ccccc1N(CC(=O)NCCc1ccc(OC)c(OC)c1)S(=O)(=O)c1ccc(C)cc1`, the half-maximal inhibitory concentration (IC50) in experiment [1] is 7.94 nM.

In general, pIC50 refers to the IC50 on a negative log10 scale, so that one unit is a factor of ten. By pKi is commonly meant the Ki on a negative log10 scale, so that one unit is a factor of ten. A word on the IC50: it is the point on the concentration scale where inhibition reaches its midpoint.

Source of the values: ChEMBL document CHEMBL1149562, “Identification and optimization of novel 1,3,4-oxadiazole EP1 receptor antagonists” (Bioorg Med Chem Lett, 2007).
